Measurements published in article PMC5083853 (Bioorganic & medicinal chemistry, 2016).

What was measured:
[1] = Solubility in buffered solutions at neutral pH; format: physicochemical
M9-ENL1 cells = assay: Cytotoxicity against M9-ENL1 leukemia cells; format: cell-based; details: for fold lower LC50 of C9 analog vs. C14-functionalized counterpart: 4, 6, 11 compared to 5, 7, 12
[2] = system: human umbilical cord blood cells (hUBC); assay: Human umbilical cord blood cell cytotoxicity test; format: cell-based; details: read-out: hUBC LC50; human umbilical cord blood cells, 24 h, cell viability, mean ± SD (n = 3)
Method in brief: (§1)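 Fresh cord blood (within 48 h of collection) was separated on a Ficoll-Paque gradient and cultured without cryopreservation at 37 °C, 5% CO2, in serum-free Iscove's MDM with 20% BIT 9500, LDL and β-mercaptoethanol. Cells got ≥3 doses of test compound from DMSO stock for 24 h, were stained for CD45, CD34 and DAPI, and were analysed by flow cytometry. Viable CD34+CD45dim percentage was compared with vehicle.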

[3] = Human umbilical cord blood cell cytotoxicity test; format: cell-based; details: human, hUBC LC50, human umbilical cord blood cells, cell viability, mean ± SD (n = 3)
Method in brief: as §1

With `C=C1C(=O)O[C@H]2[C@H]1C[C@H](OC(C(=O)OCCN1CCOCC1)c1ccccc1)/C(C)=C/CC[C@@]1(C)O[C@@H]21` (stereo partly drawn) [Compound 27, 2-morpholinoethyl2-(((3aR,5S,9aR,10aS,10bS,E)-6,9a-dimethyl-3-methylene-2-oxo-2,3,3a,4,5,8,9,9a,10a,10b-decahydrooxireno[2′,3′:9,10]cyclodeca[1,2-b]furan-5-yl)oxy)-2-phenyl acetate] the “solubility in buffered solutions” value [1] was “improved solubility” and the “fold reduction of activity compared to PTL” value (“fold reduction of activity” for short) (M9-ENL1 cells) was 3 to 5 folds.

`C=C1C(=O)O[C@@H]2[C@@H]1CC/C(COC(C(=O)OCC)c1ccc(C(F)(F)F)cc1)=C/CC[C@]1(C)O[C@H]21` (stereo partly drawn) [Compound 23b, ethyl 2-(((3aR,9aR,10aS,10bS,Z)-9a-methyl-3-methylene-2-oxo-2,3,3a,4,5,8,9,9a,10a,10b-decahydrooxireno[2′,3′:9,10]cyclodeca[1,2-b]furan-6-yl)methoxy)-2-(4-(trifluoromethyl)phenyl)acetate] showed a CC50 [2] greater than 5 µM.

With `C=C1C(=O)O[C@H]2[C@H]1CC/C(COCc1ccccc1)=C/CC[C@@]1(C)O[C@@H]21` [Compound 14, (3aR,9aR,10aS,10bS,Z)-6-((benzyloxy)methyl)-9a-methyl-3-methylene-3a,4,5,8,9,9a,10a,10b-octahydrooxireno[2′,3′:9,10] cyclodeca[1,2-b]furan-2(3H)-one] the “fold lower cytotoxicity compared to C14-benzoylated counterpart” value (M9-ENL1 cells) was 2 fold.

For `C=C1C(=O)O[C@H]2[C@H]1CC/C(COC(C(=O)OCCN1CCOCC1)c1ccccc1)=C/CC[C@@]1(C)O[C@@H]21` (stereo partly drawn) [Compound 28, 2-morpholinoethyl 2-(((3aR,9aR,10aS,10bS,Z)-9a-methyl-3-methylene-2-oxo-2,3,3a,4,5,8,9,9a,10a,10b-decahydrooxireno [2′,3′:9,10]cyclodeca[1,2-b]furan-6-yl)methoxy)-2-phenylacetate], the “solubility in buffered solutions” value [1] was “improved solubility” and the “fold reduction of activity” value (M9-ENL1 cells) was 3 to 5 folds.

In the case of `C=C1C(=O)O[C@H]2[C@H]1CC/C(COC(C(=O)OCC)c1ccccc1C(F)(F)F)=C/CC[C@@]1(C)O[C@@H]21` (stereo partly drawn) [Compound 21, ethyl2-(((3aR,9aR,10aS,10bS,Z)-9a-methyl-3-methylene-2-oxo-2,3,3a,4,5,8,9,9a,10a,10b-decahydrooxireno[2′,3′:9,10]cyclodeca[1,2-b]furan-6-yl)methoxy)-2-(2-(trifluoromethyl)phenyl)acetate], the “fold lower LC50 than the phenyl-containing counterparts (18, 19)” value (M9-ENL1 cells) is reported as 2- to 3 fold.

With `C=C1C(=O)O[C@H]2[C@H]1C[C@H](OC(C(=O)OCC)c1ccccc1C(F)(F)F)/C(C)=C/CC[C@@]1(C)O[C@@H]21` (stereo partly drawn) [Compound 20, ethyl2-(((3aR,5S,9aR,10aS,10bS,E)-6,9a-dimethyl-3-methylene-2-oxo-2,3,3a,4,5,8,9,9a,10a,10b-decahydrooxireno [2′,3′:9,10]cyclodeca[1,2-b]furan-5-yl)oxy)-2-(2-(trifluoromethyl)phenyl)acetate] the “fold lower LC50 than the phenyl-containing counterparts (18, 19)” value (M9-ENL1 cells) was 2- to 3 fold.

For `C=C1C(=O)O[C@H]2[C@H]1CC/C(COC(C(=O)OCCN1CCCC1)c1ccccc1)=C/CC[C@@]1(C)O[C@@H]21` (stereo partly drawn) [Compound 29, 2-(pyrrolidin-1-yl)ethyl 2-(((3aR,5S,9aR,10aS,10bS,E)-6,9a-dimethyl-3-methylene-2-oxo-2,3,3a,4,5,8,9,9a,10a,10b-decahydrooxireno[2′,3′:9,10]cyclodeca[1,2-b]furan-5-yl)oxy)-2-phenylacetate], the “solubility in buffered solutions” value [1] was “improved solubility” and the “fold reduction of activity” value (M9-ENL1 cells) was 3 to 5 folds.

`C=C1C(=O)O[C@H]2[C@H]1CC/C(C)=C/CC[C@@]1(C)O[C@@H]21` [PTL, parthenolide, reference compound] gave a CC50 at 24 h [3] greater than 20 µM.

In the case of `C=C1C(=O)O[C@H]2[C@H]1C[C@H](OC(C(=O)OCC)c1ccc(C(F)(F)F)cc1)/C(C)=C/CC[C@@]1(C)O[C@@H]21` (stereo partly drawn) [Compound 22a, ethyl 2-(((3aR,5S,9aR,10aS,10bS,E)-6,9a-dimethyl-3-methylene-2-oxo-2,3,3a,4,5,8,9,9a,10a,10b-decahydrooxireno [2′,3′:9,10]cyclodeca[1,2-b]furan-5-yl)oxy)-2-(4-(trifluoromethyl)phenyl)acetate], the CC50 at 24 h [3] is reported as greater than 5 µM.

In the case of `C=C1C(=O)O[C@H]2[C@H]1C[C@H](OC(C(=O)OCc1ccccc1)c1ccccc1)/C(C)=C/CC[C@@]1(C)O[C@@H]21` (stereo partly drawn) [Compound 25a, benzyl 2-(((3aR,5S,9aR,10aS,10bS,E)-6,9a-dimethyl-3-methylene-2-oxo-2,3,3a,4,5,8,9,9a,10a,10b-decahydrooxireno [2′,3′:9,10]cyclodeca[1,2-b]furan-5-yl)oxy)-2-phenylacetate], the CC50 at 24 h [3] is reported as greater than 5 µM.

With `C=C1C(=O)O[C@@H]2[C@@H]1CC/C(COC(C(=O)OCC)c1ccc(C(F)(F)F)cc1)=C/CC[C@]1(C)O[C@H]21` (stereo partly drawn) [Compound 23, ethyl 2-(((3aR,9aR,10aS,10bS,Z)-9a-methyl-3-methylene-2-oxo-2,3,3a,4,5,8,9,9a,10a,10b-decahydrooxireno[2′,3′:9,10]cyclodeca[1,2-b]furan-6-yl)methoxy)-2-(4-(trifluoromethyl)phenyl)acetate] the “fold lower LC50 than the phenyl-containing counterparts (18, 19)” value (M9-ENL1 cells) was 2- to 3 fold.

For `C=C1C(=O)O[C@H]2[C@H]1C[C@H](OC(C(=O)OCC)c1ccc(C(F)(F)F)cc1)/C(C)=C/CC[C@@]1(C)O[C@@H]21` (stereo partly drawn) [Compound 22, ethyl 2-(((3aR,5S,9aR,10aS,10bS,E)-6,9a-dimethyl-3-methylene-2-oxo-2,3,3a,4,5,8,9,9a,10a,10b-decahydrooxireno [2′,3′:9,10]cyclodeca[1,2-b]furan-5-yl)oxy)-2-(4-(trifluoromethyl)phenyl)acetate], the “fold lower LC50 than the phenyl-containing counterparts (18, 19)” value (M9-ENL1 cells) was 2- to 3 fold.

In the case of `C=C1C(=O)O[C@H]2[C@H]1C[C@H](OC(=O)c1cn(C)c3ccccc13)/C(C)=C/CC[C@@]1(C)O[C@@H]21` [Compound 6, (3aS,5S,9aR,10aS,10bS,E)-6,9a-dimethyl-3-methylene-2-oxo-2,3,3a,4,5,8,9,9a,10a,10b decahydrooxireno [2′,3′:9,10] cyclodeca[1,2-b]furan-5-yl 1-methyl-1H-indole-3-carboxylate], the “fold lower LC50 of C9 analog vs. C14-functionalized counterpart” value (M9-ENL1 cells) is reported as 2- to 3 fold.

With `C=C1C(=O)O[C@H]2[C@H]1C[C@H](OC(=O)c1ccc3ccccc3c1)/C(C)=C/CC[C@@]1(C)O[C@@H]21` [Compound 4, (3aS,5S,9aR,10aS,10bS,E)-6,9a-dimethyl-3-methylene-2oxo2,3,3a,4,5,8,9,9a,10a,10bdecahydrooxireno[2′,3′:9,10]cycl odeca [1,2-b]furan-5-yl 2-naphthoate] the “fold lower LC50 of C9 analog vs. C14-functionalized counterpart” value (M9-ENL1 cells) was 2- to 3 fold.

In the case of `C=C1C(=O)O[C@H]2[C@H]1C[C@H](OC(=O)c1cc(-c3ccc(Cl)cc3)on1)/C(C)=C/CC[C@@]1(C)O[C@@H]21` [Compound 11, (3aR,5S,9aR,10aS,10bS,E)-6,9a-dimethyl-3-methylene-2-oxo-2,3,3a,4,5,8,9,9a,10a,10b-decahydrooxireno[2′,3′:9,10] cyclodeca[1,2-b]furan-5-yl 5-(4-chlorophenyl)isoxazole-3-carboxylate], the “fold lower LC50 of C9 analog vs. C14-functionalized counterpart” value (M9-ENL1 cells) is reported as 2- to 3 fold.

Work on `C=C1C(=O)O[C@H]2[C@H]1C[C@H](OC(C(=O)OCc1ccccc1)c1ccccc1)/C(C)=C/CC[C@@]1(C)O[C@@H]21` (stereo partly drawn) [Compound 25b, benzyl 2-(((3aR,5S,9aR,10aS,10bS,E)-6,9a-dimethyl-3-methylene-2-oxo-2,3,3a,4,5,8,9,9a,10a,10b-decahydrooxireno [2′,3′:9,10]cyclodeca[1,2-b]furan-5-yl)oxy)-2-phenylacetate] yielded a CC50 [2] greater than 5 µM.
